As usually defined, the IC50 is the concentration that inhibits the measured activity by half. One may read the half-life as the time in which the quantity being followed falls by half. A word on the logD: it is lipophilicity at a set pH, counting ionised and neutral species. High values mean higher lipophilicity, low ones lower lipophilicity. For orientation: solubility means the dissolved amount per volume that the medium holds.

The results in this text go back to ChEMBL document CHEMBL1773006, “Enone- and chalcone-chloroquinoline hybrid analogues: in silico guided design, synthesis, antiplasmodial activity, in vitro metabolism, and mechanistic studies” (J Med Chem, 2011).

In one data set the test system is Liver microsomes. The experiment in a line: (§1) Half life in human liver microsomes assessed as compound degradation at 1 uM by LC-MS analysis in presence of NADPH and UDPGA. It counts as ADME, Microsome. The settings on record: microsomes, 1 µM. Background: Liver microsomes are a subcellular fraction often used to study metabolism.
A short description of data set [1]: Inhibition of Plasmodium falciparum falcipain 2 assessed as benzyloxycarbonyl-Phe-Leu-7-amino-4-methylcoumarin substrate hydrolysis after 30 mins by spectrofluorometry analysis.
Data set [2] is described as follows: (§2) Half life in mouse liver microsomes assessed as compound degradation at 1 uM by LC-MS analysis in presence of NADPH and UDPGA. The format is ADME, Microsome. The settings on record: liver microsomes.
Data set [3] can be described thus: Partition coefficient, log D of the compound at pH 3 by HPLC analysis. The format is physicochemical. The settings on record: octanol/water.
The nature of data set [4]: as §1. It counts as ADME, Microsome. The settings on record: liver microsomes.
Data set [5] is described as follows: Solubility of the compound in 0.01 M hydrochloric acid at pH 2. It counts as physicochemical.
Data set [6] has as its system Plasmodium falciparum. The experiment in a line: Antiplasmodial activity against chloroquine-resistant Plasmodium falciparum Dd2 by FACS-based assay. The format is functional, organism-based. A general note: In flow cytometry, cells or beads pass a laser one at a time.
Data set [7] in a line: Solubility of the compound in phosphate buffer at pH 6.5. The format is physicochemical.
The test system of data set [8] is Plasmodium falciparum. In words: Antiplasmodial activity against chloroquine-resistant Plasmodium falciparum W2 by FACS-based assay. The format is functional, organism-based. The method, boiled down:
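W2 parasites kept in continuous culture in standard medium with 10% human serum, synchronized with 5% D-sorbitol at ring stage when needed. Parasite development read by FACS. Final DMSO at most 0.5%. IC50 in µM is the mean of two independent determinations, each run in duplicate.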

Data set [9] is described as follows: Ratio of compound IC50 to hematin IC50 for inhibition of beta-hematin formation.
Data set [10] concerns Plasmodium falciparum. In words: Antiplasmodial activity against chloroquine-sensitive Plasmodium falciparum D10 by FACS-based assay. It counts as functional, organism-based.
Data set [11] can be described thus: Partition coefficient, log D of the compound at pH 7.4 by HPLC analysis. The format is physicochemical. The settings on record: octanol/water.
Data set [12] has as its system Plasmodium falciparum. The experiment in a line: Antiplasmodial activity against chloroquine-sensitive Plasmodium falciparum D10 infected in erythrocytes assessed as inhibition of sorbitol-induced hemolysis after 15 mins. It counts as functional.
The subject of another data set is Liver. The description is as §2. The settings on record: microsomes, 1 µM. It counts as ADME, Microsome.
The subject of the next data set is CHO. The experiment in a line: Cytotoxicity against CHO cells at 100 uM. It counts as cell-based, Cricetulus griseus. The settings on record: chinese hamster.
The mark [13] stands for this setting: phosphate buffer, read-out: solubility.
[14] abbreviates: 0.01 M hydrochloric acid, read-out: solubility.

Molecules are shown by their SMILES. Converted amounts (≈) assume the structure as drawn.

With `CCN(CC)CCCC(C)Nc1ccnc2cc(Cl)ccc12` (stereo not given) [CHLOROQUINE], in the data set on Liver microsomes, the t1/2 is greater than 250 min.
In the case of `CC(C)C[C@H](NC(=O)[C@H]1O[C@@H]1C(=O)O)C(=O)NCCCCN=C(N)N` [E-64], the IC50 in data set [1] is 55 nM.
In the case of `COc1cc(/C=C/C(C)=O)ccc1OCCN1CCN(c2ccnc3cc(Cl)ccc23)CC1`, the half-life at 1 µM in data set [2] was 5.6 min; in data set [4], 9.8 min. Also, the logD in [3] worked out at 1.2; in data set [11] it was 4.2. Moreover, the solubility in data set [5] (buffer) is greater than 100 µg/mL; in data set [7] (setting [13]) it was 1.6 µg/mL (≈ 3.43 µM). The IC50 is 1000 nM with Plasmodium falciparum [6], 500 nM in the data set on Plasmodium falciparum [8], greater than 50000 nM in [1] and 1200 nM in the data set on Plasmodium falciparum [10]. In data set [9], the Ratio IC50 worked out at 0.5.
Turning to `OCCNc1ccnc2cc(Cl)ccc12`, the “inhibition (INH)” value in the data set with Plasmodium falciparum [12] is listed as 0.9%. Also, the IC50 in the data set with Plasmodium falciparum [6] was 1000 nM; in the data set with Plasmodium falciparum [8], 200 nM; in data set [1], greater than 50000 nM; with Plasmodium falciparum [10], 2600 nM. Moreover, in data set [9], the Ratio IC50 turned out to be 4.9.
Consider `COc1ccc(C(=O)/C=C/c2ccc(O)c(OC)c2)c(OC)c1`, for which, in the data set with Plasmodium falciparum [12], the “inhibition (INH)” value was 27.9%. Further, the IC50 in the data set on Plasmodium falciparum [6] was 7300 nM; with Plasmodium falciparum [8] it was greater than 10000 nM; in data set [1], greater than 50000 nM; in the data set with Plasmodium falciparum [10], 5300 nM. The Ratio IC50 in [9] is greater than 5.
For the compound `COc1ccc(C(=O)/C=C/c2ccc(OCCNc3ccnc4cc(Cl)ccc34)c(OC)c2)c(OC)c1`, the values for the t1/2 with Liver and in the data set on Liver microsomes were 12.7 min and 17.5 min, respectively. Moreover, the logD in [3] worked out at 2.8; in data set [11], 4.2. Also, the solubility was greater than 100 µg/mL in data set [5] (buffer) and 3.1 µg/mL (≈ 5.97 µM) in data set [7] (setting [13]). For the same compound, the IC50 came out at 1100 nM in the data set on Plasmodium falciparum [6], 400 nM in the data set with Plasmodium falciparum [8], 22900 nM in data set [1] and 800 nM with Plasmodium falciparum [10]. The Ratio IC50 in data set [9] amounted to 0.3.
With `CC(=O)/C=C/c1ccc(O)cc1`, the IC50 in [1] is greater than 50000 nM. Moreover, the Ratio IC50 in data set [9] was greater than 5.
Consider `COc1ccc(C(=O)/C=C/c2ccc(OCc3cn(-c4ccnc5cc(Cl)ccc45)nn3)c(OC)c2)c(OC)c1`, for which the “inhibition (INH)” value in the data set with Plasmodium falciparum [12] was found to be 15.4%. In addition, the t1/2 with Liver is 56.8 min; with Liver microsomes, 51.1 min. Also, the logD in data set [3] and in data set [11] was 4.3 each time. Besides, the solubility in [5] (buffer) and in [7] (buffer) was less than 1.6 µg/mL in each case. Besides, the IC50 in data set [1] was 10800 nM. Besides, the Ratio IC50 in data set [9] was found to be 1.6.
Consider `COc1cc(/C=C/C(C)=O)ccc1O` [DEHYDROZINGERONE], for which the “inhibition (INH)” value in the data set with Plasmodium falciparum [12] is listed as 21.1%. Further, the IC50 in the data set on Plasmodium falciparum [6] was greater than 20000 nM; with Plasmodium falciparum [8], greater than 10000 nM; in the data set with Plasmodium falciparum [10], greater than 20000 nM.
For `COc1cc(/C=C/C(C)=O)cc(CN2CCN(c3ccnc4cc(Cl)ccc34)CC2)c1O`, in the data set with Plasmodium falciparum [12], the “inhibition (INH)” value stood at 16.8%. Also, the t1/2 with Liver was 14 min. For the same compound, the logD worked out at 0.9 in [3] and 3.9 in data set [11]. Also, the solubility was greater than 100 µg/mL in [5] (buffer) and 1.6 µg/mL (≈ 3.54 µM) in [7] (setting [13]). In addition, the concentration for half-maximal inhibition (IC50) in the data set with Plasmodium falciparum [6] is 1700 nM; in the data set with Plasmodium falciparum [8], 500 nM; in [1], greater than 50000 nM; with Plasmodium falciparum [10], 1000 nM. Also, the Ratio IC50 in data set [9] is 0.5.
With `COc1ccc(C(=O)/C=C/c2ccc(OCCN3CCN(c4ccnc5cc(Cl)ccc45)CC3)c(OC)c2)c(OC)c1`, the half-life at 1 µM in data set [2] was determined as 9.8 min; in data set [4], 11.5 min. The logD is 2.2 in data set [3] and 5.3 in [11]. Further, the solubility in data set [5] (buffer) is greater than 100 µg/mL; in [7] (buffer) it was less than 1.6 µg/mL. The IC50 was 500 nM in the data set with Plasmodium falciparum [6], 600 nM in the data set on Plasmodium falciparum [8], 11700 nM in [1] and 1200 nM with Plasmodium falciparum [10]. Further, the Ratio IC50 in data set [9] was found to be 0.2.
On to `CC(=O)/C=C/c1ccc(O)c(CN2CCN(c3ccnc4cc(Cl)ccc34)CC2)c1`, for which the “inhibition (INH)” value with Plasmodium falciparum [12] came to 11.6%. The results for the t1/2 with Liver and in the data set with Liver microsomes were 15 min and 7.5 min, respectively. Besides, the logD in data set [3] stood at 0.8; in data set [11] it was 4.2. For the same compound, the solubility is greater than 100 µg/mL in [5] (buffer) and less than 1.6 µg/mL in data set [7] (buffer). The IC50 in the data set with Plasmodium falciparum [6] was determined as 3100 nM; in the data set with Plasmodium falciparum [8] it was 700 nM; in data set [1], 29900 nM; with Plasmodium falciparum [10], 1700 nM. For the same compound, the Ratio IC50 in [9] turned out to be 0.5.
`OCCN1CCN(c2ccnc3cc(Cl)ccc23)CC1`: the IC50 is 3800 nM in the data set with Plasmodium falciparum [6], 1000 nM in the data set with Plasmodium falciparum [8], greater than 50000 nM in data set [1] and 5200 nM in the data set with Plasmodium falciparum [10]. Moreover, in data set [9], the Ratio IC50 was 3.9.
`COc1cc(/C=C/C(C)=O)ccc1OCCNc1ccnc2cc(Cl)ccc12`: the “inhibition (INH)” value in the data set with Plasmodium falciparum [12] came out at 12.3%. Moreover, the t1/2 is 13.4 min with Liver and 10.5 min with Liver microsomes. In addition, the logD in data set [3] was determined as 1.8; in data set [11], 3. Further, the solubility in [5] (setting [14]) amounted to 50 µg/mL (≈ 126 µM); in data set [7] (setting [13]), 6.3 µg/mL (≈ 15.9 µM). Further, the IC50 with Plasmodium falciparum [6] was 1500 nM; in the data set on Plasmodium falciparum [8], 100 nM; in [1], greater than 50000 nM; in the data set with Plasmodium falciparum [10] it was 1000 nM. In [9], the Ratio IC50 turned out to be 0.6.
As to `COc1ccc(C(=O)/C=C/c2ccc(O)cc2)c(OC)c1`, the IC50 in [1] is greater than 50000 nM. Moreover, the Ratio IC50 in data set [9] worked out at 1.9.
For the compound `COc1ccc(C(=O)/C=C/c2cc(CN3CCN(c4ccnc5cc(Cl)ccc45)CC3)c(O)c(OC)c2)c(OC)c1`, in the data set on Plasmodium falciparum [12], the “inhibition (INH)” value was 3.9%. For the same compound, the values for the t1/2 in the data set on Liver and in the data set with Liver microsomes were 11.8 min and 37 min, respectively. In addition, the figures for the logD in data set [3] and in data set [11] were 2.1 and 5, respectively. Moreover, the Activity result with CHO is on record as “Non-toxic”. For the same compound, the solubility in data set [5] (buffer) was greater than 100 µg/mL; in [7] (buffer) it was less than 1.6 µg/mL. In addition, the 50% inhibitory concentration (IC50) in the data set with Plasmodium falciparum [6] is 500 nM; in the data set on Plasmodium falciparum [8], 400 nM; in [1] it was 9100 nM; in the data set with Plasmodium falciparum [10] it was 500 nM. The Ratio IC50 in data set [9] worked out at 0.3.
Regarding `COc1ccc(C(=O)/C=C/c2ccc(O)c(CN3CCN(c4ccnc5cc(Cl)ccc45)CC3)c2)c(OC)c1`, the t1/2 in the data set with Liver amounted to 45.4 min; in the data set on Liver microsomes it was 58.6 min. For the same compound, the logD in data set [3] amounted to 2; in data set [11], 5.3. For the same compound, in the data set with CHO, the Activity result is “Non-toxic”. Besides, the solubility in data set [5] (buffer) was greater than 100 µg/mL; in data set [7] (buffer) it was less than 1.6 µg/mL. In addition, the IC50 in the data set with Plasmodium falciparum [6] stood at 500 nM; with Plasmodium falciparum [8], 300 nM; in data set [1], 10000 nM; in the data set on Plasmodium falciparum [10], 600 nM. For the same compound, in data set [9], the Ratio IC50 amounted to 0.2.
As to `Clc1ccc2c(N3CCNCC3)ccnc2c1`, the “inhibition (INH)” value in the data set with Plasmodium falciparum [12] was 5.8%. The IC50 in the data set with Plasmodium falciparum [6] was 900 nM; in the data set on Plasmodium falciparum [8] it was 300 nM; in data set [1], greater than 50000 nM; with Plasmodium falciparum [10] it was 700 nM.
Take `COc1cc(/C=C/C(C)=O)ccc1OCc1cn(-c2ccnc3cc(Cl)ccc23)nn1`: the half-life at 1 µM in data set [2] came out at 6.2 min; in [4], 7.4 min. The logD stood at 3.5 in data set [3] and 3.6 in data set [11]. Further, the solubility in data set [5] (setting [14]) and in [7] (setting [13]) was 3.1 µg/mL (≈ 7.13 µM) each time.
